Data from ChEMBL document CHEMBL1955800, “Synthesis and biological validation of novel pyrazole derivatives with anticancer activity guided by 3D-QSAR analysis” (Bioorg Med Chem, 2012).

Columns and labels:
[1] = test system: A549; test: Antiproliferative activity against human A549 cells after 48 hrs by BrdU assay; assay type: functional, cell-based; details: A549, 48 h
Outline: (§1)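 Seeded at 5 × 10³ cells/well in RPMI 1640 + 10% FBS, 37 °C, 5% CO₂, 3 h. Compounds from 10 mM DMSO stocks, final 100–0.2 µM with 1% DMSO, 48 h. BrdU (final 10 µM) added for 3 h, then cells fixed and DNA denatured 30 min rt, ELISA absorbance read. DNA synthesis reduction relative to untreated cells, IC50 by curve fit.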

[2] = test system: NCI-H23; test: Antiproliferative activity against human NCI-H23 cells after 48 hrs by BrdU assay; assay type: functional, cell-based; details: NCI-H23, 48 h; outline: as §1
[3] = test system: A549; test: Growth inhibition of human A549 cells after 48 hrs by MTS assay; assay type: functional, cell-based; details: A549, 48 h
Outline: (§2)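 Seeded at 5 × 10³ cells/well in F12K (A549) or RPMI 1640 (NCI-H23) with 10% FBS, 37 °C, 5% CO₂, 3 h, then exposed 48 h to compounds at final 100–0.2 µM (10 mM DMSO stocks, 1% DMSO constant). MTS reagent added and incubated at 37 °C. Formazan from metabolically active cells measured, growth relative to untreated control, IC50 derived.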

[4] = test system: NCI-H23; test: Growth inhibition of human NCI-H23 cells after 48 hrs by MTS assay; assay type: functional, cell-based; details: NCI-H23, 48 h; outline: as §2
[5] = Solubility of the compound in DMSO; assay type: physicochemical

SMILES | IC50 [1] [µM] | IC50 [2] [µM] | IC50 ([3]; read-out: IC50) [µM] | IC50 ([3]; read-out: pIC50 (converted)) [µM] | IC50 [4] [µM] | solubility [5]
O=C(N/N=C/c1cccc(O)c1O)c1cc(-c2ccc(Cl)cc2)nn1Cc1ccc(Cl)nc1 | 0.7 | 0.57 | 5.2 | 5.25 | 3.35 | –
CC(C)(C)c1ccc(Cn2nc(-c3ccc(Cl)cc3)cc2C(=O)N/N=C/c2cccc(O)c2O)cc1 | 0.4 | 0.3 | 7.8 | 7.76 | 3.91 | –
O=C(N/N=C/c1ccc(F)cc1F)c1cc(-c2ccc(Cl)cc2)nn1Cc1ccc(Cl)nc1 | 9.05 | 7.86 | 16 | 15.8 | 13.5 | –
CC(C)(C)c1ccc(Cn2nc(-c3ccc(Cl)cc3)cc2C(=O)N/N=C/c2ccc(F)cc2F)cc1 | > 100 | 21.9 | > 100 | > 100 | > 100 | –
N#Cc1ccc(/C=N/NC(=O)c2cc(-c3ccc(Cl)cc3)nn2Cc2ccc(Cl)nc2)cc1 | > 100 | > 100 | > 100 | > 100 | > 100 | Insoluble
N=C(NO)c1cc(-c2ccc(Cl)cc2)nn1Cc1ccc(Cl)nc1 | 38.3 | 27.9 | 50.5 | 50.1 | 44.4 | –
CC(C)(C)c1ccc(Cn2nc(-c3ccc(Cl)cc3)cc2C(=N)NO)cc1 | 17 | 12.3 | 17.7 | 17.8 | 16.5 | –
CC(C)(C)c1ccc(Cn2nc(-c3ccc(Cl)cc3)cc2/C(N)=N/OC(=O)c2cccc(O)c2O)cc1 | 26.8 | 15.6 | 83.2 | 83.2 | 21.9 | –
CC(C)(C)c1ccc(Cn2nc(-c3ccc(Cl)cc3)cc2-c2noc(-c3cccc(O)c3O)n2)cc1 | 1.54 | 0.36 | > 100 | > 100 | > 100 | –
O=C(N/N=C/c1ccccc1O)c1cc(-c2ccc(Cl)cc2)nn1Cc1ccc(Cl)nc1 | – | 0.27 | – | – | 3.04 | –
